# According to PMC4474499 (Science Advances, 2015):
# Assays:
# [1] = target: T1, TLR1 (Homo sapiens, UniProt Q15399); assay: Microscale thermophoresis; format: binding
# T1 sequence (Q15399 25-580 limits assumed): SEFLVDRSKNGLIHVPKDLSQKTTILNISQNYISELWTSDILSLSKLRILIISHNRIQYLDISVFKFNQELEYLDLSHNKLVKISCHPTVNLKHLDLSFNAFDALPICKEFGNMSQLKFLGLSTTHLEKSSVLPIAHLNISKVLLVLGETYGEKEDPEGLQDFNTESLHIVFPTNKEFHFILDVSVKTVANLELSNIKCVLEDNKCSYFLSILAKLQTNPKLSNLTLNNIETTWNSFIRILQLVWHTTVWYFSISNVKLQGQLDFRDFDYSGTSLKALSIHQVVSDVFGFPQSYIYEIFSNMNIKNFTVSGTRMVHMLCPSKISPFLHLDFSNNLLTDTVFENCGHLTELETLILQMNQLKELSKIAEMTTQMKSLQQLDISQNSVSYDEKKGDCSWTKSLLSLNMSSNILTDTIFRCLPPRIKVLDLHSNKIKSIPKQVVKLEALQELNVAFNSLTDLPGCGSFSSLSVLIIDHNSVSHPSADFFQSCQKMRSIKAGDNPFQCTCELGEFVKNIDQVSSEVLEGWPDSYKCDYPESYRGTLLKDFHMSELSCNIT
# Summary of the method: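 Human TLR1 expressed in baculovirus-infected High Five insect cells and purified on protein A Sepharose. Labelled with NT-647 and held at 10 nM. Test compound varied 0.31 nM–10 μM. Buffer: 50 mM Tris-HCl pH 7.6, 150 mM NaCl, 10 mM MgCl2, 0.05% Tween 20, in glass capillaries. Apparent Kd fitted from thermophoresis.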
# [2] = test system: primary rat macrophage cells; assay: Primary peritoneal macrophage NO activation assay; format: cell-based; details: 24 hours
# Summary of the method: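 Peritoneal cells from Sprague-Dawley rats collected by HBSS lavage, then red cells lysed. Seeded at 40,000/well in Iscove's medium with 10% FBS; adhered 2 h; non-adherent cells washed off; cultured overnight. Serum-free Iscove's then given with test compound, or 66 nM Pam3CSK4, for 24 h. Supernatant nitrite measured by diaminonaphthalene fluorescence.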
# [3] = test system: TNF-α; assay: TNF-α ELISA in Raw 264.7 cells; format: cell-based; details: Mus musculus, RAW264.7, 24 h, read-out: EC50, TNF-α production
# Summary of the method: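 RAW 264.7 cells, 1 × 10^6/well in six-well plates, grown 24 h. Medium refreshed (RPMI 1640). Treated 24 h with test compound; 66 nM Pam3CSK4 as positive control. Supernatants frozen at −80°C. TNF-α quantified by sandwich ELISA against recombinant cytokine standards, each sample in triplicate.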
# [4] = target: T2, human TLR3 (Homo sapiens, UniProt O15455); assay: SEAP reporter gene detection assay in HEK-Blue TLR3 cells; format: cell-based; details: 0 to 20 μM, 24 hours
# T2 sequence (O15455 24-904): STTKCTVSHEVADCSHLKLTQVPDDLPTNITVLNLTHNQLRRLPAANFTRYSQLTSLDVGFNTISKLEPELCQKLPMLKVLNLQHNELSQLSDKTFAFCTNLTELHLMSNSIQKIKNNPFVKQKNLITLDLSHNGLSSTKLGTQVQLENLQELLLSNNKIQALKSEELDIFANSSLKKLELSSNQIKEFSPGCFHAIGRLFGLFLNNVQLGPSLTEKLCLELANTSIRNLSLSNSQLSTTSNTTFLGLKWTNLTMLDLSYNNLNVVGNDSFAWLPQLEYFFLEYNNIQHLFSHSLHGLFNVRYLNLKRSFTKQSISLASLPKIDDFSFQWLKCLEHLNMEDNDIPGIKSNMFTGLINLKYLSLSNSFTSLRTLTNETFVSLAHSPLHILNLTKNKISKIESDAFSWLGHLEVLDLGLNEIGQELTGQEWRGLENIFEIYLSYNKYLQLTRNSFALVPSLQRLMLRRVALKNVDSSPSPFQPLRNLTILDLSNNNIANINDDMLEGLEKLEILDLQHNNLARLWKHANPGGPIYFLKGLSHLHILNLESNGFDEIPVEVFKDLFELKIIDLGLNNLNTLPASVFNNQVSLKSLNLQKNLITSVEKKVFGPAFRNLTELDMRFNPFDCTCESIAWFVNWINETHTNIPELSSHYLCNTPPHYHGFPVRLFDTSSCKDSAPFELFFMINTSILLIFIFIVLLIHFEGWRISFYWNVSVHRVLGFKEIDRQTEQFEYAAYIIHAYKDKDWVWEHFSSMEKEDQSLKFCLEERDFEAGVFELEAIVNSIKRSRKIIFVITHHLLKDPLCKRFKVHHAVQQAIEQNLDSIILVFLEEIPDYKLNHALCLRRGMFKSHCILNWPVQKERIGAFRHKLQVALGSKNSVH
# Summary of the method: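 HEK 293 cells stably carrying the human TLR and a SEAP reporter, 4 × 10^4/well, grown 24 h. Then 24 h in Opti-MEM/0.5% FBS with test compound. Positive controls: poly(I:C) 0–10.9 μg/ml (TLR3), LPS 0–36.5 ng/ml (TLR4), FLA-BS 0–10 μg/ml (TLR5), R848 0–6 μg/ml (TLR7, TLR8). Supernatant heated 30 min at 65°C, then CSPD substrate added; luminescence read after 20 min.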
# [5] = test system: Raw 264.7 cells; assay: In vitro NO activation assay for Raw 264.7 cells; format: cell-based, mouse; details: Raw 264.7 cells, 24 hours
# Summary of the method: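 RAW 264.7 cells, 80,000/well, grown 24 h. Non-adherent cells removed; medium changed to unsupplemented RPMI 1640. Treated 24 h with test compound, or 66 nM (100 ng/ml) Pam3CSK4 as control. Supernatant reacted 15 min in the dark with 2,3-diaminonaphthalene in HCl, quenched with NaOH. Fluorescence read at ex 365/em 450 nm; nitrite calculated from a standard curve.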
smiles,measurement,setting,value
"CNc1ccc([N+](=O)[O-])cc1-n1cnc(-c2ccc(C(F)(F)F)cc2)c1 [CU-T12-9, N-methyl-4-nitro-2-(4-(4-(trifluoromethyl)phenyl)-1H-imidazol-1-yl)aniline]",Kd,[1],229 ± 66 nM
same,NO production,[2],efficiently triggered NO production
same,EC50,[3],60.5 ± 17 nM
same,"activation of SEAP signaling, TLR3",[4],not in other TLR-overexpressing cells
same,NO production,[5],efficiently triggered NO production
